Screening results (PubChem)
Sampled rows, rich in hits. Any-hit rate of the full collection: about 4.1%.
STAT1 act = STAT1 signaling activators, primary screen, cell-based, HTS, luciferase reporter; NIH 3T3 STAT1-luciferase reporter, IFN-gamma, luminescence; 100% = IFN-gamma alone, no compound; activation (% of control), % at 5.5 µM; 2.6% of 200,000 active;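 active = activation above the screen-wide mean activation plus 3 SD, cut at about 130% in these data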;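 note: raw ratio to IFN-gamma control signal so 100% means no change and 0% no light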
NF-kB neuron act = activators of NF-kB expression in neurons, primary screen, cell-based, HTS; 1.6% of 190,000 active; human neuronal cells, NF-kB reporter expression; hits give high values; AID 1239, 2008; fold change at 12.5 µM; in the data active = fold change above about 3.3
APP 5'UTR act = activators of APP 5'UTR luciferase reporter, primary screen, SH-SY5Y cells; AID 1276, 2008; 1% of 190,000 active; activation, % at 2 µM; SH-SY5Y APP 5'UTR luciferase reporter, luminescence; zero percent = DMSO vehicle wells;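 active = activation above a set limit, based on mean plus 3 SD of controls, cut at about 140% in these data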
FLuc act counter = FLuc activators, initial screening, artefact control for FLuc-dependent activation tests, biochemical, ATPlite luminescence; AID 1027, 2008; Luciferin 4-monooxygenase (Photinus pyralis), P08659; ATPlite luciferase biochemical, 10 min; 0 = ATP-free wells, 1 = DMSO control; activation factor at 10 µM; 200,000 tested, under 10 active;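 active = luciferase activation factor, scaled between plate controls, of at least 2 with compound at 10 µM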
Target sequence (P08659 whole entry, looked up): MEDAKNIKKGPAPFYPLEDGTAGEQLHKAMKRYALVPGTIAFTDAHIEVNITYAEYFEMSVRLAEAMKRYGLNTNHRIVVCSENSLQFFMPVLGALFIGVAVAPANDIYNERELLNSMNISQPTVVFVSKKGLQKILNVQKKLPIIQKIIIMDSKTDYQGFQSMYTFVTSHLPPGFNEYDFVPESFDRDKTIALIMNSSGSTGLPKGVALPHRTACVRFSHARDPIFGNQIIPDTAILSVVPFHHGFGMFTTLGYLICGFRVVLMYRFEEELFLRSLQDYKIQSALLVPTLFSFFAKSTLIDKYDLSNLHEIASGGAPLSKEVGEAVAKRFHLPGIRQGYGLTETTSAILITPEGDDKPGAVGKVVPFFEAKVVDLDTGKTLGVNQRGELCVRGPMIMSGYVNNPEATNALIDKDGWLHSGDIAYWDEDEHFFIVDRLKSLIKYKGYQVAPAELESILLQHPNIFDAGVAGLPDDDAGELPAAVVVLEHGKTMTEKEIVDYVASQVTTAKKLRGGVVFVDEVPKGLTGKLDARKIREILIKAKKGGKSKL
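test system = cell-free luciferase reagent | medium = PBS as buffer for the ATP substrate | dosing = test compounds dosed from 2 mM stocks in 100% DMSO | incubation = 10 min at ambient temperature | detection = luminescence measurement of luciferase light output | benchmarks = low control with PBS replacing ATP, high control enzyme plus ATP without compound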
FLuc inh counter = firefly luciferase enzyme inhibitors, primary screen, artefact control for luciferase-based inhibitor screens, biochemical, luminescence, ATPLite. Luciferin 4-monooxygenase (Photinus pyralis), P08659. 10 min. inhibition, % at 10 µM. 1.5% of 200,000 active. AID 1006, 2008;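 active = inhibition above about 50% when tested at 10 µM, limit read from the data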
STAT1 activ conf = STAT1 signaling activators, confirmation, cell-based, HTS, luciferase reporter; shares compounds with STAT1 act; AID 1262, 2008; activation (% of control), % at 5.7 µM; NIH 3T3 STAT1-luciferase reporter, IFN-gamma potentiation, luminescence; 100% = IFN-gamma EC80 alone, no compound; 97% of 1,200 active;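 active = activation above a set limit carried over from the earlier primary STAT1 screen, cut at about 140% in these data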;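 note: simple ratio to median IFN-gamma plus DMSO wells so 0% means no light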
NFkB act STAT1ct = NF-kB reporter activators, TNF-alpha stimulated, counter-screen for STAT1 activator project, cell-based, HEK293T, luciferase luminescence | 43% of 1,200 active | 100% = TNF-alpha with vehicle only | activation (% of control), % at 5.7 µM | AID 1306, 2008 | shares compounds with STAT1 act;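 active = activation above the mean of solvent-only control wells plus 3 SD, set per campaign, cut at about 130% in these data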;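 note: TNF-alpha given at a submaximal dose yielding about 80% of full reporter signal; values are well signal over median control so 100% means no change and 0% no light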
STAT3 act STAT1c = STAT3 reporter activation by STAT1 hits, confirmation, counter-screen for STAT1 activator project, U3A cells, luciferase, luminescence; 46% of 1,200 active; activation (% of control), % at 5.7 µM; shares compounds with STAT1 act; IL-6; cells lack STAT1; 100 = IL-6 alone, no compound effect;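 active = activation above the solvent-only control well mean plus 3 SD, set per plate batch, cut at about 110% in these data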;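 note: 0% = no luminescence and 100% = median IL-6 plus DMSO wells; higher means more STAT3 reporter activation so hits are non-selective activators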
* marks the source's active call; other numbers are inactive results; nt = no result given.

SMILES	STAT1 act	NF-kB neuron act	APP 5'UTR act	FLuc act counter	FLuc inh counter	STAT1 activ conf	NFkB act STAT1ct	STAT3 act STAT1c
CCOC(=O)c1ccc[n+](CC(=O)c2ccccc2)c1	89	1.1	nt	1	-5	nt	nt	nt
O=C(NCCc1ccccc1)c1ccccc1NC(=O)C1CC=CCC1C(=O)O (stereo unspecified)	152*	1.8	36	1	2	133*	125	108
COc1ccc(/C(C)=N/Nc2ccc(C(=O)O)cc2)cc1OC	157*	6*	158*	0.9	9	190*	120	119*
Nc1nn(-c2ccccc2)c(N)c1N=Nc1ccccc1F	219*	14*	181*	0.6	40	306*	125	107
COc1ccc(Nc2nc(-c3cccs3)cs2)cc1	182*	2.3	105	0.6	42	214*	151*	122*
COc1ccc(-c2cc(C(=O)Nc3nc4ccccc4s3)c3ccccc3n2)cc1OC	103	0.58	16	1	1	nt	nt	nt
CC(C)(C)N=C1NN=C(c2cc3ccccc3o2)CS1	169*	0.46	131	0.6	39	207*	129	107
O=C(Nc1ccc(N2CCOCC2)c(Cl)c1)c1cc(F)c(F)cc1Cl	100	1.4	9	1.1	-8	nt	nt	nt
CC(C)(C)c1ccc(NC(=O)Nc2ccc(F)cc2)cc1	176*	4.2*	162*	0.6	36	213*	138*	126*
O=C(O)c1ccc(N/N=C/c2cccc(F)c2)cc1	161*	5*	124	0.9	12	203*	102	118*
COc1ccc(OC(=O)c2ccc3nsnc3c2)cc1	94	1.2	-15	0.7	33	nt	nt	nt
CC(/C=N/NC(=O)c1c(Br)cnn1C)=C\c1ccccc1	120	1.6	-1	0.8	16	nt	nt	nt
O=C(Nc1nc(-c2ccc3c(c2)OCCO3)cs1)C1CCCC1	156*	6.6*	173*	0.9	11	188*	134*	121*
Cc1nc2ccccc2c2oc(C(=O)N3CCc4ccccc43)cc12	110	0.81	10	1.1	-6	nt	nt	nt
C=CCNc1nc(-c2ccc([N+](=O)[O-])cc2)cs1	151*	4*	72	0.7	29	194*	136*	88
O=c1[nH]c(-c2ccccn2)nc2sc(-c3ccccc3)cc12	298*	1.6	-27	0.6	38	473*	225*	119*
Cc1cc(C(=O)OCC(=O)NCc2ccco2)c(C)n1-c1ccc(F)cc1	112	1.9	-75	1	-2	nt	nt	nt
CC(C)c1ccc(COc2ccc(C(=O)N3CCOCC3)cc2)cc1	83	1.1	9	1	-4	nt	nt	nt
CCOC(=O)c1sc(=NC(=O)c2cc(OC)c(OC)c(OC)c2)n(C)c1C	99	1.1	-9	1.1	-6	nt	nt	nt
CC(=O)Nc1nc2ccc(Br)cc2s1	174*	2.6	32	1	-2	205*	141*	112*
COc1cccc(N(C(=O)c2nc3nccc(C)n3n2)c2nc3ccccc3s2)c1	173*	6*	190*	1	2	230*	177*	114*
CCSc1nnc(NC(=O)[C@@H](NC(=O)c2ccc(C(C)(C)C)cc2)C(C)C)s1	99	1.2	13	1	4	nt	nt	nt
NS(=O)(=O)c1ccc(N/C=C\C(=O)c2ccc(F)cc2)cc1	156*	3.2	126	0.9	12	188*	128	115*
c1ccc(N2CCN(c3nc4cc5c(cc4s3)OCCO5)CC2)cc1	158*	2.1	49	0.8	16	190*	125	85
O=C(N/N=C/c1ccc(Cl)cc1Cl)c1cccc(F)c1	160*	1.6	127	0.7	26	212*	142*	107
SMILES	STAT1 act	NF-kB neuron act	APP 5'UTR act	FLuc act counter	FLuc inh counter	STAT1 activ conf	NFkB act STAT1ct	STAT3 act STAT1c
CC1CCN(C(=O)c2ccc(CSc3nc4ccncc4n3Cc3ccc(F)cc3)cc2)CC1	93	0.91	16	1.1	-6	nt	nt	nt
CC1(C(=O)OCc2cc(=O)n3cc(Br)ccc3n2)CC1(Cl)Cl (stereo unspecified)	161*	1.2	82	0.9	7	168*	124	100
COc1cc(NC(=O)c2c(F)c(F)c(F)c(F)c2F)c(OC)cc1Cl	110	1.4	-9	1.1	-7	nt	nt	nt
S=C(c1ccc(-c2ccc(Cl)c(Cl)c2)o1)N1CCOCC1	157*	5.3*	134	0.8	20	202*	144*	119*
Cc1cccc(-n2ncc3c(NC4CCCCC4)ncnc32)c1	168*	7.2*	180*	0.3	70*	239*	138*	102
O=C(/C=C\c1cn(-c2ccccc2)nc1-c1ccc2c(c1)OCCO2)N1CCOCC1	83	0.46	0	1	-3	nt	nt	nt
CCN(CC)C(=O)Cn1c(=O)n(Cc2ccccc2Cl)c2c1c(=O)n(C)c(=O)n2C	98	nt	-11	nt	nt	nt	nt	nt
Fc1ccc(-c2cn3cc(C(F)(F)F)cc(Cl)c3n2)cc1	139*	7.3*	168*	0.7	32	nt	nt	nt
COc1ccc(NC(=O)/C(Cl)=C(/Cl)S(=O)Cc2ccccc2)cn1 (stereo unspecified)	204*	0.18	nt	1	-2	336*	48	105
Cc1ccc(Cn2nnc(C(=O)Nc3cccc(C)c3C)c2N)cc1	101	0.76	19	1	-4	nt	nt	nt
C=CCNc1ncnc2c1cnn2-c1ccc(Cl)cc1	177*	5.4*	239*	0.6	39	266*	133	108
O=C(NC(=S)NCC1CCCO1)c1ccc(Cl)cc1 (stereo unspecified)	120	1.1	12	1	-4	nt	nt	nt
Cc1ccc(S(=O)(=O)N(CC(=O)Nc2ccccc2C(=O)O)c2cccc(Cl)c2C)cc1	99	1.2	-10	1	-3	nt	nt	nt
COc1ccc(/C=C/C(=O)c2ccc(OC)cc2OC)c(OC)c1	98	1.5	8	1	3	nt	nt	nt
CC(=O)c1ccc(NC(=O)/C(=C\c2ccccc2)NC(=O)/C=C/c2ccccc2)cc1	111	0.69	11	1.1	-6	nt	nt	nt
Cc1c(-c2ccccc2)[nH]n2c(=O)c3c(nc12)CCCC3	155*	2.1	51	0.9	11	174*	130	117*
